For 97 compounds, cytotoxicity results are on record in ChEMBL document CHEMBL4513216, “Probing the Open Global Health Chemical Diversity Library for Multistage-Active Starting Points for Next-Generation Antimalarials” (ACS Infect Dis, 2020).

SMILES strings stand for the structures.

This data set in a line: Toxicity liver stage against HepG2, at 10uM. Further details: test concentration 10 uM, cell line HepG2-A16-CD81EGFP. The class given is cell-based. The following applies: human, HepG2-A16-CD81EGFP cells; read-out: INHIBITION
The essentials:
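Uninfected HepG2-A16-CD81EGFP cells, 3 × 10^3 per well, 1536-well, plated on prespotted compound at 10 μM final, parasite-free screening media added to match infected plates; puromycin 10 μM positive, DMSO 0.5% negative; run in parallel with 48 h PbLuc assay at 37 °C, 5% CO2; viability by CellTiter-Glo luminescence, normalized to controls.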
On to `O=C(NCC1(CO)CC1)c1ccccc1Cl`, for which the cytotoxicity at 10 µM turned out to be 5.47%.
The figure for `O=C(NCC1(CO)CC1)c1ccccc1C(F)(F)F` is 4%.
As for `CC(=O)NCCn1ccc(-c2ccccn2)n1`, the cytotoxicity at 10 µM was 7.38%.
For the compound `CC(=O)N1CCC2(CC1)CN(C(C)=O)CC21CCNC1=O` (configuration not stated), the cytotoxicity at 10 µM was -2.69%.
As to `Cc1oncc1C(=O)N1CCC2(CC1)CN(S(C)(=O)=O)c1ccccc12`, the cytotoxicity at 10 µM is 1.47%.
Next, `CC(=O)NCC(=O)N1CCC2(COCc3c(C)nc(N(C)C)nc32)C1` (configuration not stated): 1.41%; `NC(=O)c1c(NC(=O)CCC(=O)O)sc2c1CCc1ccccc1-2`: -1.99%; `COc1cc(OCC(=O)NCCc2ccccc2)cc(OC)c1OC`: 0.285%.
On to `CC1CCN(C(=O)Cn2nc(Br)nc2Br)CC1`, for which the cytotoxicity at 10 µM is -1.8%.
Consider `O=c1ccc(-c2cccs2)nn1CN1CCN(Cc2ccccc2)CC1`, for which the cytotoxicity at 10 µM was -3.73%.
The figure for `O=C(c1ccnnc1)N1C[C@H](Oc2cccnc2)[C@H]2OCCC[C@H]21` is -14.7%; for `Cc1ccn(-c2ccnc(N3CCC(N4CCCCC4)CC3)n2)n1` it is 4.54%.
`O=C(c1cc(-c2cccnc2)[nH]n1)N1CCCC(Cc2ccccn2)C1` (configuration not stated): the cytotoxicity at 10 µM was 7.5%.
As to `Oc1nc(C2CCN(Cc3ccccn3)CC2)cc2ccccc12`, the cytotoxicity at 10 µM was determined as 11.8%.
On to `Cc1nn(C)cc1NC(=O)CC1CCN(CCc2ccccc2)CC1`, for which the cytotoxicity at 10 µM was -4.92%.
In the case of `Cc1cc(CN2CCN(Cc3ccc(C#N)cc3F)CC2)no1`, the cytotoxicity at 10 µM turned out to be 1.71%.
Next, `NC(=O)CCOc1ccc(NC(=O)c2ccccc2OC(F)F)cc1`: 9.62%.
As to `O=C(Cc1cccs1)NCCNc1nccc(C(F)(F)F)n1`, the cytotoxicity at 10 µM stood at 10.9%.
`CN1CCC(N(Cc2ccccc2)C(=O)c2nccn3ccnc23)CC1`: the cytotoxicity at 10 µM came to 3.52%.
Turning to `CCN(Cc1ccncc1)C1CCN(c2ccccc2)C1=O` (configuration not stated), the cytotoxicity at 10 µM is -1.83%.
For `CN(C)C(=O)N1CCN(Cc2cnc(-c3ccsc3)s2)CC1`, the cytotoxicity at 10 µM worked out at 2.03%.
As to `CN(Cc1cnn(C)c1)C(=O)C(c1ccccc1)N1CCSCC1` (configuration not stated), the cytotoxicity at 10 µM was found to be 5.21%.
For `Cc1cccc(OCCCNC(=O)Cn2ccc(C)cc2=O)c1`, the cytotoxicity at 10 µM is -4.42%.
For `N#Cc1ccc(F)c(CN(CC(=O)N2CCCC2)CC2CCCO2)c1` (configuration not stated), the cytotoxicity at 10 µM was -7.06%.
Consider `CN(C)C(=O)CCS(=O)(=O)Cc1ccn(-c2cccc(F)c2)n1`, for which the cytotoxicity at 10 µM is -5.71%.
Consider `CCCNC(=O)CN1CCC(NCc2c(C)nn(C)c2OC)CC1`, for which the cytotoxicity at 10 µM was -5.32%.
As to `O=C(COC1CCCC1)NCCc1noc(-c2ccccn2)n1`, the cytotoxicity at 10 µM was 3.41%.
Consider `COCc1nccc(C2CCCN(Cc3ccccc3C#N)C2)n1` (configuration not stated), for which the cytotoxicity at 10 µM is 6.05%.
With `COc1ccnc(N2CCN(C(=O)c3csc(C)n3)CC2)n1`, the cytotoxicity at 10 µM worked out at 0.313%.
In the case of `Cc1nn(C)c(Cl)c1C(=O)NCc1cccnc1N1CCOCC1`, the cytotoxicity at 10 µM was -132%.
Consider `OC(CN(Cc1ccccc1)Cc1cccnc1)c1ccco1` (configuration not stated), for which the cytotoxicity at 10 µM was -0.408%.
For `CC(C#N)CNS(=O)(=O)c1ccc(F)c(Br)c1` (configuration not stated), the cytotoxicity at 10 µM was -1.69%.
Regarding `CN(C)C(=O)c1ccc(OC2CCCC2)cc1`, the cytotoxicity at 10 µM is -3.51%.
Next, `Cc1noc(C)c1CNc1ccc2nc(C3CC3)sc2c1`: 10.8%.
With `CC1CCCN(S(=O)(=O)N2CCOC3(CCCC3)C2)C1` (configuration not stated), the cytotoxicity at 10 µM was -1.57%.
The figure for `c1csc(SCC2CN=C(N3CCOCC3)S2)c1` (configuration not stated) is 10.3%; for `CCC(NCc1ccccc1)c1ccccc1OCC(=O)NC` (configuration not stated) it is 16.2%; for `CS(=O)(=O)Nc1cccc(C(=O)Nc2ccc3c(c2)C(=O)NC3)c1` it is 5.91%.
With `CN(C)C1(CNC(=O)C2CCCN2Cc2ccc(F)cc2)CCOCC1` (configuration not stated), the cytotoxicity at 10 µM was determined as 3.25%.
As for `N#Cc1cc(Cl)ccc1N1CCN(C(=O)C2CCC2)CC1`, the cytotoxicity at 10 µM was determined as 10.1%.
Turning to `Cn1cc(C2CCCN2C(=O)Cn2ccc3ccc(Cl)cc32)cn1` (configuration not stated), the cytotoxicity at 10 µM stood at 8.81%.
On to `CC(C)(C)OC(=O)N1CSC[C@@H]1C(=O)NCc1ccncc1`, for which the cytotoxicity at 10 µM turned out to be 1.17%.
The figure for `NS(=O)(=O)c1cnc(NCC2(c3cccc(F)c3)CCOCC2)s1` is -5.71%; for `CCC(C)C(=O)Nc1ccc(CCN2CCOCC2)cc1` (configuration not stated) it is -0.578%; for `CCN1CC(C(=O)NC(C)(C)CC(C)(C)C)CC1=O` (configuration not stated) it is -4.72%.
On to `CN(C)CCCNC(=O)c1cc(Br)c2c(c1)OCCO2`, for which the cytotoxicity at 10 µM is 13.3%.
Turning to `CSCc1nc(C(C)(C)NC(=O)OC(C)(C)C)no1`, the cytotoxicity at 10 µM is -8.44%.
Regarding `COCCn1cc(C(=O)N2CCCC2c2cc(C)no2)ccc1=O` (configuration not stated), the cytotoxicity at 10 µM is -17.7%.
Consider `Cc1cn(CC(=O)NC2CCN(S(C)(=O)=O)CC2)c2ccccc12`, for which the cytotoxicity at 10 µM came to 1.44%.
In the case of `CN(Cc1nnc(C2CC2)n1C)C(=O)c1ccnc(OC2CCC2)c1`, the cytotoxicity at 10 µM is -1.01%.
In the case of `CN(CCC#N)C(=O)CCOc1cccc(F)c1`, the cytotoxicity at 10 µM was -2.46%.
In the case of `CCc1nccn1C1CCCN(C(=O)c2cn3c(C)cccc3n2)C1` (configuration not stated), the cytotoxicity at 10 µM was -14.5%.
Turning to `Cc1ccc(CNC(=O)Nc2cc(C(F)(F)F)c[nH]c2=O)cn1`, the cytotoxicity at 10 µM was -21.8%.
On to `O=C1CCCCN1Cc1cccc(NC(=O)N2CCSCC2)c1`, for which the cytotoxicity at 10 µM is -9.99%.
On to `Cc1cccc(N2CCN(CCNC(=O)c3ccnn3C)CC2)c1`, for which the cytotoxicity at 10 µM was 10.4%.
The figure for `COc1cccc(CN2CCOC(Cn3nc(C)cc3C)C2)c1` (configuration not stated) is 7.83%; for `COCC(=O)N1CCc2ccc(=O)n(CC3CC3)c2CC1` it is 6.7%; for `O=C(c1cccnc1)N1CCC2(CC1)CN(c1ccccn1)CCO2` it is -69.5%.
As to `N#Cc1cccc(N2CC3(CCN(C(=O)c4ccnnc4)C3)CC2=O)c1` (configuration not stated), the cytotoxicity at 10 µM amounted to 2.64%.
Regarding `Cn1nc(CN2CCCCC2)c2c1CN(C(=O)c1ccoc1)C2`, the cytotoxicity at 10 µM amounted to 2.83%.
The figure for `CN1CC2(CCN(C(=O)COc3ccc(Cl)cc3Cl)CC2)OC1=O` is -3.25%; for `O=C(O)CCc1cc2n(n1)CCCN(C(=O)c1ccc(F)cc1F)C2` it is -0.168%; for `CCc1nc(C)c([C@H]2CN(C)C[C@@H]2C(=O)NCc2ccccc2OC)[nH]1` it is 0.15%.
As for `CCn1ccnc1CN1CCCC(N(C)CCc2ccccc2)C1` (configuration not stated), the cytotoxicity at 10 µM turned out to be 2.88%.
Take `Cc1ccc(C(=O)N2CCC(n3cc(CN)nn3)CC2)cc1F`: the cytotoxicity at 10 µM was -3.54%.
With `O=C(c1cc(COc2ccc3c(c2)OCO3)[nH]n1)N1CCSCC1`, the cytotoxicity at 10 µM was -7.05%.
As to `O=C1O[C@@H]2CN(Cc3cccnc3)C[C@@H]2N1CCCN1CCOCC1`, the cytotoxicity at 10 µM was -2.27%.
For the compound `CC(C)(C)c1ccc(OCc2nc3c(c(=O)[nH]2)CCNC3)cc1`, the cytotoxicity at 10 µM turned out to be 5.11%.
On to `CN1CCN([C@@H]2CCN(Cc3ccc4cc(F)ccc4n3)C[C@H]2O)CC1`, for which the cytotoxicity at 10 µM was -4.1%.
As for `COc1ccc(CCN)cc1-c1ccc(O)cc1`, the cytotoxicity at 10 µM was -3.05%.
For the compound `CC1=C(CCN2CCCC(O)C2)C(C)(C)CCC1` (configuration not stated), the cytotoxicity at 10 µM amounted to 3.43%.
Take `CN(C)C(=O)c1ccc2c(c1)N(C)C(CC(=O)NC(CO)CO)CO2` (configuration not stated): the cytotoxicity at 10 µM is -4.36%.
`CCC(C(=O)NC1CCCC1)n1ccc2ncccc2c1=O` (configuration not stated): the cytotoxicity at 10 µM came to 4.2%.
On to `COCCN(C/C=C/c1ccccc1)Cc1nccs1`, for which the cytotoxicity at 10 µM is 42.8%.
Regarding `CCS(=O)(=O)c1ncc(CN(C)Cc2ccccc2Cl)n1CCOC`, the cytotoxicity at 10 µM was found to be 3.58%.
Regarding `CCCc1ccc2oc(C(=O)N3CCN(CCOC)CC3)c(C)c2c1`, the cytotoxicity at 10 µM was -8.36%.
`Cc1ccc(Oc2ncccc2CNC2Cc3ccccc3C2)cn1`: the cytotoxicity at 10 µM was -2.19%.
Next, `Cc1cc2c(cc1C(=O)N1CCC3(CC(=O)NC3=O)C1)OCCO2` (configuration not stated): 7.15%; `CCn1nc(C)c(CCNC(=O)c2coc(CN3CCOCC3)c2)c1C`: -0.386%.
`CCn1c(CN(C)C)nnc1C1CCN(c2ccnc(C)c2)CC1`: the cytotoxicity at 10 µM stood at 14.9%.
Consider `Cc1cc(N2CCCN(C(=O)Cc3csc(C)n3)CC2)ccn1`, for which the cytotoxicity at 10 µM is -12%.
The figure for `NC(=O)C1CCN(c2nc3nccc(-c4ccccc4)c3c(=O)[nH]2)CC1` is -9%.
`COc1ccccc1CN(C)C(=O)NCc1c(C)cc(C)[nH]c1=O`: the cytotoxicity at 10 µM is -4.98%.
On to `CN(C)C(=O)c1cccc(CN2CCN(CC(O)C(C)(C)C)CC2)c1` (configuration not stated), for which the cytotoxicity at 10 µM was determined as 1.74%.
Regarding `CC(C)c1nc(C2CCCN2CCS(=O)(=O)c2ccccc2)no1` (configuration not stated), the cytotoxicity at 10 µM is -5.28%.
For the compound `CCN(CC)c1ccc(C(=O)N2CCCC(n3cncn3)C2)cn1` (configuration not stated), the cytotoxicity at 10 µM was -4.78%.
Take `CCOc1cc(/C=C/c2ncc(C(=O)O)s2)cc(Br)c1O`: the cytotoxicity at 10 µM is -4.49%.
`CCOC(=O)C1CCN(Cc2csc(C(C)(C)C)n2)CC1`: the cytotoxicity at 10 µM was -4.46%.
Consider `O=C(CN(C1=NCCCC1)c1ccccc1)c1ccccc1`, for which the cytotoxicity at 10 µM is -0.239%.
As to `CC[C@@H]1N(Cc2cccnc2)CCC[C@]12CCC(=O)N2C`, the cytotoxicity at 10 µM was -0.213%.
In the case of `O=C(Nc1cccnc1)[C@H]1C[C@@H]2CCN(c3nncs3)C[C@H]2O1`, the cytotoxicity at 10 µM is -13.3%.
Next, `CN1CCOCC12CCN(Cc1ccoc1)CC2`: 2.93%; `NC(=O)N1CCC2(CCN(Cc3cccc(F)c3)CC2)CC1`: -10.1%.
`CC1=N[C@@]2(CC[C@@H]3CN(Cc4ccccc4)C[C@@H]32)C(=O)N1CC1CC1`: the cytotoxicity at 10 µM is -0.302%.
Next, `Cn1cccc1C(=O)NCc1cnc2n1CCN(CC1CC1)C2`: 11.8%; `c1cnc(N2Cc3nccn3CC(COc3cccnc3)C2)nc1` (configuration not stated): 10.7%.
`COCc1cncc2c1CCN(Cc1ccccn1)C2`: the cytotoxicity at 10 µM was -10.2%.
